# Publication PMC10839117 (Cell chemical biology, 2023)
# “Also recorded” adds a separate entry of the source. Primed or numbered codes have the meaning given here. Where no end group is shown, it is not given here. [ ]: non-standard residue; d: D form. two‑PEG linker = not defined here; YHJ1039 = not defined here; PEG2′ = two-PEG linker
# T1: NEK9 (Homo sapiens, UniProt Q8TD19)
# T1 sequence (Q8TD19 1-979): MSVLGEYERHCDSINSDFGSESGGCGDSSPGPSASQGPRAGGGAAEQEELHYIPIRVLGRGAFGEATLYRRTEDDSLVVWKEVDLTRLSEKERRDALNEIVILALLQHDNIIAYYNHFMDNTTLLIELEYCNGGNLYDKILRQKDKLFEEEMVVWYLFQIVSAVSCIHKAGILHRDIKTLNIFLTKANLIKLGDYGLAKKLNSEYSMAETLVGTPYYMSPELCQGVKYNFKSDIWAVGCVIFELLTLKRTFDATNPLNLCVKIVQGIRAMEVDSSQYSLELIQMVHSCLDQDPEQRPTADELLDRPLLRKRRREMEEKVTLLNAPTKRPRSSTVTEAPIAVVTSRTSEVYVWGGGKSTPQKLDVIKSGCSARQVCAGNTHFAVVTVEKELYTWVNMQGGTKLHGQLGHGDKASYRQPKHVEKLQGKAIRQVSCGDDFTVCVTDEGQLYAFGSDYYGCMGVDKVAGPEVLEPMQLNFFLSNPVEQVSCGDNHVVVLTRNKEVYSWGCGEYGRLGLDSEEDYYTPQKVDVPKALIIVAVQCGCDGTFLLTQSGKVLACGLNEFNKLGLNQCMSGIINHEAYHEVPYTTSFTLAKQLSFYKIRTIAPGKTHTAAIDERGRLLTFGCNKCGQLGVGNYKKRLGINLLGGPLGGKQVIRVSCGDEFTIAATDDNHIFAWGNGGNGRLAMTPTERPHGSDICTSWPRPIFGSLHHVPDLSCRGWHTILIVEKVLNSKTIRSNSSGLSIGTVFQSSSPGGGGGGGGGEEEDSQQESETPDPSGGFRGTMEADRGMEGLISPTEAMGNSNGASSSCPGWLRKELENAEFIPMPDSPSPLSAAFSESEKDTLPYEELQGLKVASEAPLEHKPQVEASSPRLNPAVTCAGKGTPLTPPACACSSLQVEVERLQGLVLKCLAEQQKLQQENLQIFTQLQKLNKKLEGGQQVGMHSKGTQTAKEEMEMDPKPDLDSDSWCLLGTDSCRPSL
# T2: KLHDC2 (Homo sapiens, UniProt Q9Y2U9)
# T2 sequence (Q9Y2U9 1-362): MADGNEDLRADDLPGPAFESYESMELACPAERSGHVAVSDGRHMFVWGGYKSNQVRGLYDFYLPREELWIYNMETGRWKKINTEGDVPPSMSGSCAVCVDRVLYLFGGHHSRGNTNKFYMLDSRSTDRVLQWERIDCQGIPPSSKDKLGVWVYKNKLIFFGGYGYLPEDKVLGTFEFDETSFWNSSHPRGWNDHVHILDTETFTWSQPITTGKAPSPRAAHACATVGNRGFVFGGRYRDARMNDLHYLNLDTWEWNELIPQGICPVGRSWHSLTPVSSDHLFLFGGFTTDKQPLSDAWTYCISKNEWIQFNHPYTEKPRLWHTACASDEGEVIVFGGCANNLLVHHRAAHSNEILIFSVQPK
# T3: His6-GST-KLHDC2 (residues 1-362, propellor domain, lacking the autoinhibitory C-terminus) (UniProt Q9Y2U9 1-362)
# T3 sequence (looked up): T2 sequence (Q9Y2U9 1-362)
# Columns and labels:
# [1] = molecular target: WEE1-nanoluciferase fusion protein (Homo sapiens, UniProt P30291); experiment: WEE1 cellular engagement assay; type: cell-based; conditions: nano-BRET, HEK-293T cells, one hour
# Method in brief: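 HEK-293T cells were transiently transfected with a WEE1-nanoluciferase plasmid. The next day they were replated at 8,000 cells/well in phenol red-free DMEM with 4% FBS, together with K-5 tracer and 2 μM MLN4924. After 1 h, DMSO-normalised test compound was added. One hour later, nano-BRET detection reagent was added. The BRET ratio (610/450 nm) was normalised to DMSO wells.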
# [2] = system: NEK9, FAK, CDK4, CDK6, and WEE1; experiment: Kinase degradation by Western blotting, MOLM-14 cells; type: cell-based, human; conditions: 24 hours; for kinase degradation activity compared between compounds: Western blot, DB0614 comparison at 1 μM
# [3] = cited from earlier work
# [4] = molecular target: CDK6 (Homo sapiens, UniProt Q00534); experiment: Kinase degradation by Western blotting, CDK6; type: cell-based; conditions: read-out: DC50 CDK6, MOLM-14 cells, 24 hours
# Method in brief: (§1)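 MOLM-14 cells (RPMI-1640, 10% FBS, 37°C, 5% CO2) were exposed to test compound for 24 h. Cells were washed in PBS, lysed with protease inhibitors, and equal protein was boiled in SDS sample buffer. Blots were blocked for at least 1 h in TBST/5% milk, then probed with kinase antibodies at 1:1,000 and HRP secondaries at 1:10,000. DC50 was taken from quantitative Western blotting.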
# [5] = molecular target: KLHDC2-WEE1 (Homo sapiens, UniProt P30291+Q9Y2U9); experiment: GST pulldown assay with purified KLHDC2 and WEE1 proteins; type: binding
# Method in brief: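 Purified proteins were His6-GST-KLHDC2 (propeller domain, residues 1-362, lacking the autoinhibitory C-terminus; E. coli-expressed) and the WEE1 kinase domain with its tag removed by TEV. They were incubated with DMSO or test compound for 1 h on ice in 20 mM Tris-HCl pH 8.5, 150 mM NaCl, 1 mM TCEP, 0.05% NP-40 substitute. Glutathione-agarose was added for 1 h at 4°C, followed by three washes. Bound material was analysed by SDS-PAGE.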
# [6] = molecular target: FAK (Homo sapiens, UniProt Q05397); experiment: Kinase degradation by Western blotting, FAK; type: cell-based; conditions: read-out: DC50 FAK, MOLM-14 cells, 24 hours
# Method in brief: as §1
# [7] = system: MOLM-14 cells; experiment: Cell proliferation assay; type: cell-based, human
# Method in brief: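 MOLM-14 cells were plated at low density and treated in triplicate or quadruplicate with DMSO-balanced test compound, with or without MLN4924. After 72 h, CellTiter-Glo was added for 10–15 min at room temperature and luminescence was read. Signal was normalised to DMSO-only wells, or to DMSO plus MLN4924 at the matching MLN4924 concentration.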
# [8] = molecular target: WEE1 kinase domain (residues 290-576) (Homo sapiens, UniProt P30291); experiment: HiBiT degradation assay, WEE1 kinase domain; type: cell-based
# Method in brief: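 Pooled selected cells, checked for kinase expression by lytic HiBiT, grown with 10% FBS and 1% penicillin-streptomycin at 37°C, 5% CO2. Cells were dispensed and treated in triplicate or quadruplicate with DMSO balanced, then lysed for HiBiT luminescence after 6 h. For the MLN4924 arm, cells were pretreated 2 h with 1 μM MLN4924. HiBiT signal was normalized to CellTiter-Glo viability per matching condition and to DMSO.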
# [9] = molecular target: T1, NEK9; experiment: Kinase degradation by Western blotting, NEK9; type: cell-based; conditions: read-out: DC50 NEK9, MOLM-14 cells, 24 hours
# Method in brief: as §1
# [10] = system: WEE1 and CDK4; experiment: Kinase degradation by Western blotting in a panel of cancer cell lines; type: cell-based, human; conditions: 1 μM
# Method in brief: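 Cancer cell lines were grown in RPMI-1640 (MOLM-14, MV-4-11, MOLT-4, DLD1, K562, SW480, MDA-MB-231, MCF7), EMEM (Detroit 551) or DMEM (GIST-T1, Hs27), each with 10% FBS and 1% pen-strep at 37°C, 5% CO2. Cells were treated with test compound, washed in PBS and lysed with protease inhibitors. Equal protein was blotted; membranes were blocked in TBST/5% milk, then probed with primaries at 1:1,000 and HRP secondaries at 1:10,000.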
# [11] = molecular target: T4, CDK4 (Homo sapiens, UniProt P11802); experiment: Kinase degradation by Western blotting, CDK4; type: cell-based; conditions: MOLM-14 cells
# Method in brief: as §1
# [12] = molecular target: WEE1 (Homo sapiens, UniProt P30291); experiment: Kinase degradation by Western blotting, WEE1; type: cell-based; conditions: MOLM-14 cells
# Method in brief: as §1
# [13] = molecular target: T4, CDK4; experiment: HiBiT degradation assay, CDK4; type: cell-based
# Method in brief: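 MOLM-14 cells were lentivirally transduced with HiBiT-tagged kinase (GSGS linker, EF1a promoter) and pooled after 1 μg/ml puromycin selection. Cells were pretreated for 2 h with 1 μM MLN4924, then treated with test compound for 6 h in triplicate or quadruplicate. Lytic HiBiT luminescence was normalised to the matching CellTiter-Glo viability signal and to DMSO for each treatment.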
# [14] = system: WEE1 and CDK4 RNA; experiment: RT-PCR of WEE1 and CDK4 RNA; type: cell-based, human; conditions: MOLM-14 cells, 1 μM, 24 hours
# [15] = molecular target: T2, KLHDC2; experiment: TR-FRET binding assay, KLHDC2
# [16] = molecular target: T3, His6-GST-KLHDC2 (residues 1-362, …); experiment: AlphaScreen or HTRF
# [17] = 1 μM MLN4924 two hours, then six-hour experiment
# T4 sequence (P11802 whole entry): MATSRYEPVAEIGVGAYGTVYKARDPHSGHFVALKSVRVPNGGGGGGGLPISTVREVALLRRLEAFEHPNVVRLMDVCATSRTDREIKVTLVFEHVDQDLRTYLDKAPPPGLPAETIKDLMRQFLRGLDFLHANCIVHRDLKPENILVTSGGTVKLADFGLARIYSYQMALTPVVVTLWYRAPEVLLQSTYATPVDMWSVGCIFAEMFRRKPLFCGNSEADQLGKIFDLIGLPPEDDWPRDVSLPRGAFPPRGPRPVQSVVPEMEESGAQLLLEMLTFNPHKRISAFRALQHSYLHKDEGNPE
# Chain of WEE1 (P30291 whole entry): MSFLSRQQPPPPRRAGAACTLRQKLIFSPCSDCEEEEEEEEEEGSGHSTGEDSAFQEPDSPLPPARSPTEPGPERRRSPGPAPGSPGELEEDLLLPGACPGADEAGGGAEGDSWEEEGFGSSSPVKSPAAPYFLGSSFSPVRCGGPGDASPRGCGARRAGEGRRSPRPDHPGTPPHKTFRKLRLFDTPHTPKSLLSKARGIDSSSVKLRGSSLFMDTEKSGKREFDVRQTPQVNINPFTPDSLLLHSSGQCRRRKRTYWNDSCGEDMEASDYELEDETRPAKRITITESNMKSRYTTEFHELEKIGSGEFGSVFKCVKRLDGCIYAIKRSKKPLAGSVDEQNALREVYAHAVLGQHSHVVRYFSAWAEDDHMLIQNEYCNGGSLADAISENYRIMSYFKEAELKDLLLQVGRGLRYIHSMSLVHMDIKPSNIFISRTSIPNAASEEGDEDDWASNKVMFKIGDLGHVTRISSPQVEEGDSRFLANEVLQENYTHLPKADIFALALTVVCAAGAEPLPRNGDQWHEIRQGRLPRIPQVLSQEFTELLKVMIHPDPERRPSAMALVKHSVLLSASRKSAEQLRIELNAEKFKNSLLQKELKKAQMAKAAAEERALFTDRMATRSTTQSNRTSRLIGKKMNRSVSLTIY
# Chain of WEE1-nanoluciferase fusion protein (P30291 whole entry, the tested form may be a part): as the sequence (P30291 whole entry) above
# Chain of WEE1 kinase domain (residues 290-576) (P30291 290-576): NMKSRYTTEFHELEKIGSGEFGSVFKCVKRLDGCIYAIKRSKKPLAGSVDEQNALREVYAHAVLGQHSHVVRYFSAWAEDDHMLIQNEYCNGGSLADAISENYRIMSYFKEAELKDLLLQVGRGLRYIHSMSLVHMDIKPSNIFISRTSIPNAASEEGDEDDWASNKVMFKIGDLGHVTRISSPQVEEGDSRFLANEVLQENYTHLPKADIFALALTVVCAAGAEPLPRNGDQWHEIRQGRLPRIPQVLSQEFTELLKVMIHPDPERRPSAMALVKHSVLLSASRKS
# Chain of KLHDC2-WEE1 (P30291 299-569 limits assumed, one chain of several): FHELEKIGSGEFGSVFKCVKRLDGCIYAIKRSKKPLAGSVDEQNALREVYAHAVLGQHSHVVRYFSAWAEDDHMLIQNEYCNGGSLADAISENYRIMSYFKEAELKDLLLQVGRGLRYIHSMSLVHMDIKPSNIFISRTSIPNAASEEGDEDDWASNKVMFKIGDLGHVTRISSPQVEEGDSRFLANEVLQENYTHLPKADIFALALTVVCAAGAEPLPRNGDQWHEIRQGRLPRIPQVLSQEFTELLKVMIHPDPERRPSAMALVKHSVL
# Chain of FAK (Q05397 whole entry): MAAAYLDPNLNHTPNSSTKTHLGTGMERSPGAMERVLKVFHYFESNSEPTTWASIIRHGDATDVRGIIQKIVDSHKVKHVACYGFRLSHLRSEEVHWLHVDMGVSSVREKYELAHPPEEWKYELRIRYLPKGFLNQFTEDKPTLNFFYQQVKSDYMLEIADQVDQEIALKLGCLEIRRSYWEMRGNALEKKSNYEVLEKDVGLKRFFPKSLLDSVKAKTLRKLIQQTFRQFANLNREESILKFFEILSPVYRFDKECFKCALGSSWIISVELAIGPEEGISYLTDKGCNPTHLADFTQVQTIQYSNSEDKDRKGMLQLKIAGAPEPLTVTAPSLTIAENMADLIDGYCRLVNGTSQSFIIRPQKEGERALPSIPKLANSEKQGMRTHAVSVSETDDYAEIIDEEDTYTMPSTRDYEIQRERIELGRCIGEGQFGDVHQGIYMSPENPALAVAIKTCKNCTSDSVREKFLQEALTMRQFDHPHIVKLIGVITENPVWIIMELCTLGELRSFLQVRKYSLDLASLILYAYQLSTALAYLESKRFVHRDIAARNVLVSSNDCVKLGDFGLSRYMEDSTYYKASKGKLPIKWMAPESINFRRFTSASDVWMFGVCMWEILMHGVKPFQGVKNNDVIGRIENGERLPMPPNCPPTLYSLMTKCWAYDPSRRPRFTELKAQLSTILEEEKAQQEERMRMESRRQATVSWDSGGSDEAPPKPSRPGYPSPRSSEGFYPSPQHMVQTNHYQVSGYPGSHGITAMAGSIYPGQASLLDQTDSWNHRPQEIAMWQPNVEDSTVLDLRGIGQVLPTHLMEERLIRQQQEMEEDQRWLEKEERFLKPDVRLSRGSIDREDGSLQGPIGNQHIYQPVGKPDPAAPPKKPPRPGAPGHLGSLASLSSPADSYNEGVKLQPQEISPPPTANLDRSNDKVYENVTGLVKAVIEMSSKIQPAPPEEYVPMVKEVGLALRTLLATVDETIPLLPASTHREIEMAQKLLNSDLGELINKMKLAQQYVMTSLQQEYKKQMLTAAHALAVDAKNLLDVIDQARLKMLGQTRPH
# Chain of CDK6 (Q00534 whole entry): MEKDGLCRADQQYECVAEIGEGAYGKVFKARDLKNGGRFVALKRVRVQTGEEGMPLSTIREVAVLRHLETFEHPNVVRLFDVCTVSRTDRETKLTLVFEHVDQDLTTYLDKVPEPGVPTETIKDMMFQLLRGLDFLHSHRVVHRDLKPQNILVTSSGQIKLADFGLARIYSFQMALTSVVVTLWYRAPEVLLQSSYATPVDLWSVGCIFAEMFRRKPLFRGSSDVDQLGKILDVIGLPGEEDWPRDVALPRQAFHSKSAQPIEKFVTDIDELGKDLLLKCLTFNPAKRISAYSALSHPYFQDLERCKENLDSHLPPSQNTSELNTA
molecule,measurement,setting,value
"C=CCn1c(=O)c2cnc(Nc3ccc(N4CCN(C)CC4)cc3)nc2n1-c1cccc(C(C)(C)O)n1 [AZD1775, reference compound]",WEE1 target engagement (in words),[1]; YHJ1039 versus AZD1775,comparable
"CS(=O)(=O)Nc1cccc(-c2csc3cnc(Nc4ccc(N5CCN(CCCCCOc6cccc7c6C(=O)N(C6CCC(=O)NC6=O)C7=O)CC5)cc4)nc23)c1 (centres unmarked) [DB0614, reference compound]",kinase degradation activity compared between compounds,[2],more effective kinase degrader than KYH1872 (26)
same,cytotoxicity,[3],cytotoxic
KYH1872 (26): two-PEG linker connects YHJ1039 with a seven amino acid SelK peptide (PPPMAGG) ({YHJ1039-two‑PEG linker}-PPPMAGG; reading uncertain),"kinase degradation (Western blot, in words)",[2]; KYH1872 at 1 and 10 μM,induced the degradation
same,kinase degradation activity compared between compounds,[2],slightly improved degradation activity when compared with KYH1886 (25)
same,DC50,[4],1070 nM
same,induced KLHDC2-WEE1 binding,[5],can induce between KLHDC2-WEE1 binding
same,DC50,[6],933 nM
same,effect on cell proliferation with MLN4924 co-treatment,[7]; co-treatment with increasing concentrations of MLN4924,blunted the negative effect
same,EC50,"[7]; read-out: Cell viability (EC50), MOLM-14 cells, 72 hours after treatment",1060 nM
same,WEE1 degradation after MLN4924 pretreatment (HiBiT),[8]; [17],prevented WEE1 and CDK4 degradation
same,DC50 WEE1-KD (HiBiT),"[8]; MOLM-14 cells, six hours, n.d. = not determined (no degradation)","1,290 nM"
same,DC50,[9],1000 nM
same,WEE1 and CDK4 degradation in MOLM-14 and MV4-11 cells,[10],displayed WEE1 and CDK4 degradation
same,DC50,"[11]; read-out: DC50 CDK4, Western blotting, 24 hours",457 nM
same,time at which CDK4 degradation was observable,[11]; time course Western blot,12 h
same,DC50,"[12]; read-out: DC50 WEE1, Western blotting, 24 hours",302 nM
same,time at which WEE1 degradation was observable,[12]; time course Western blot,12 h
same,CDK4 degradation after MLN4924 pretreatment (HiBiT),[13]; [17],prevented WEE1 and CDK4 degradation
same,Dmax CDK4 (HiBiT),"[13]; maximum total fraction of the target degraded, given as a fraction, MOLM-14 cells, six hours",0.32
same,WEE1 and CDK4 RNA levels,[14],not changed
same,"WEE1 engagement, fold less efficient than ZNL-02-096",[1]; MLN4924 pretreated,~ 300 fold
same,KLHDC2 binding (in words),"[15]; biochemical binding assay, limit of detection ~2 nM",binds to the KLHDC2 protein; also recorded: tighter than the limit of detection
"KYH2011 (27): identical to KYH1872 (26) except reversed methionine stereocenter, PPP(D-Met)AGG ({YHJ1039-PEG2′}-PPP[dM]AGG; reading uncertain; also: printed as PPP(D-Met)AGG)",inhibition of cell proliferation (in words),"[7]; MOLM-14 cells, 72 hours",did not cause kinase degradation or inhibit cell proliferation
same,Kd,"[15]; read-out: KLHDC2 binding (KD), TR-FRET, FITC-PPPMAGG probe, His6-GST-KLHDC2",155 nM
{YHJ1039-two‑PEG linker}-PPPMAGG (reading uncertain) [KYH1872 (26)],Kd,[16],< 2 nM
